ChEMBL document CHEMBL1156792, “Application of the dipeptidyl peptidase IV (DPPIV/CD26) based prodrug approach to different amine-containing drugs” (J Med Chem, 2010)

Key:
[1] = substrate: N[C@@H](CC(=O)O)C(=O)N1CCC[C@H]1C(=O)Nc1ccc2ncccc2c1; experiment: (§1) Activity of human recombinant CD26 assessed as hydrolysis
How it was run: (§2)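 Human recombinant CD26 (Sf9-expressed) was incubated with prodrug at several levels (2–50 μM, or 50–1000 μM for the AspPro conjugate). Hydrolysis was quantified by RP-8 HPLC at 15, 30 and 45 min. Km and Vmax were calculated at each time point and averaged over the three, with at least two to three independent experiments.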

[2] = substrate: COc1cccc2c1C(=O)c1c(O)c3c(c(O)c1C2=O)C[C@@](O)(C(=O)CO)C[C@@H]3O[C@H]1C[C@H](NC(=O)[C@@H]2CCCN2C(=O)[C@@H](N)C(C)C)[C@H](O)[C@H](C)O1; experiment: as §1; how it was run: as §2
[3] = substrate: CC(C)[C@H](N)C(=O)N1CCC[C@H]1C(=O)N[C@H](C(=O)N1CCC[C@H]1C(=O)Nc1ncnc2c1ncn2[C@@H]1O[C@H](CO)[C@@H](O)[C@@H]1O)C(C)C; experiment: as §1; how it was run: as §2
[4] = substrate: CC(C)[C@H](N)C(=O)N1CCC[C@H]1C(=O)Nc1ccc2ncccc2c1; experiment: as §1; how it was run: as §2

B1: Dipeptidyl peptidase 4 (Homo sapiens), P27487 (protein)
chain: MKTPWKVLLGLLGAAALVTIITVPVVLLNKGTDDATADSRKTYTLTDYLKNTYRLKLYSLRWISDHEYLYKQENNILVFNAEYGNSSVFLENSTFDEFGHSINDYSISPDGQFILLEYNYVKQWRHSYTASYDIYDLNKRQLITEERIPNNTQWVTWSPVGHKLAYVWNNDIYVKIEPNLPSYRITWTGKEDIIYNGITDWVYEEEVFSAYSALWWSPNGTFLAYAQFNDTEVPLIEYSFYSDESLQYPKTVRVPYPKAGAVNPTVKFFVVNTDSLSSVTNATSIQITAPASMLIGDHYLCDVTWATQERISLQWLRRIQNYSVMDICDYDESSGRWNCLVARQHIEMSTTGWVGRFRPSEPHFTLDGNSFYKIISNEEGYRHICYFQIDKKDCTFITKGTWEVIGIEALTSDYLYYISNEYKGMPGGRNLYKIQLSDYTKVTCLSCELNPERCQYYSVSFSKEAKYYQLRCSGPGLPLYTLHSSVNDKGLRVLEDNSALDKMLQNVQMPSKKLDFIILNETKFWYQMILPPHFDKSKKYPLLLDVYAGPCSQKADTVFRLNWATYLASTENIIVASFDGRGSGYQGDKIMHAINRRLGTFEVEDQIEAARQFSKMGFVDNKRIAIWGWSYGGYVTSMVLGSGSGVFKCGIAVAPVSRWEYYDSVYTERYMGLPTPEDNLDHYRNSTVMSRAENFKQVEYLLIHGTADDNVHFQQSAQISKALVDVGVDFQAMWYTDEDHGIASSTAHQHIYTHMSHFIKQCFSLP
Q: With B1 as the protein, how does the Km [1] read?
A: 524 µM

Q: And the Vmax (nmol/hr/microg) [1]?
A: 70

Q: What about the Km [2] of the same protein?
A: 15 µM

Q: What about the Vmax (nmol/hr/microg) [2] of the same protein?
A: 30

Q: What about the Km [3] of the same protein?
A: 56 µM

Q: What about the Vmax (nmol/hr/microg) [3] of the same protein?
A: 10

Q: What about the Km [4] of the same protein?
A: 25 µM

Q: And the Vmax (nmol/hr/microg) [4]?
A: 32
